Screening results (PubChem)
DNMT1 inh – inhibitors of human DNMT1; DNMT1 molecular beacon, Hinp1I cleavage, fluorescence; inhibition (reported as % activation of signal), % at 10 µM; hit rate 0.83% among 360,000; AID 588458; in the data active means inhibition above about 50%
UHRF1 MBD2 ctr – UHRF1 methyl-DNA binding inhibition; Q96T88; UHRF1 binding to methylated oligo, TR-FRET; inhibition, % at 4.4 µM; hit rate 0.75% among 370,000; AID 687016; in the data active means inhibition above about 21%;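 further: UHRF1 SRA domain binding a hemimethylated CpG hairpin DNA probe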
DSG3 Ab inh – human desmoglein-3 autoantibody binding inhibition; binding (percent of control), % at 10 µM; P32926; hit rate 0.48% among 310,000; DSG3-coupled beads, scFv-anti-DSG3-GFP binding, flow cytometry; stronger effect = lower value;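 active means binding more than 3 SD below its plate's average and above zero; inconclusive means below that plate limit but binding exactly zero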;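 further: hits lower antibody fragment binding to DSG3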
SUMO1 PPI mod – SUMO1-SIM interaction modulation; P63165; SUMO1 binding to a labelled peptide, TR-FRET, 1 h; inhibition, % at 20 µM; hit rate 0.33% among 360,000; AID 602429; in the data active means inhibition above about 37%
MBD2 DNA inh – blocks human MBD2 binding to methylated DNA | hit rate 0.31% among 370,000 | inhibition, % at 4.4 µM | Q9UBB5 | TR-FRET, MBD2 binding to methylated oligonucleotide; in the data active means inhibition above about 13%
NS3 helicase inh – inhibitors of Hepatitis C virus NS3 helicase; hit rate 0.56% among 290,000; AID 1800; NS3 helicase DNA unwinding, Cy5 molecular beacon fluorescence; inhibition, % at 10.9 µM;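 active means inhibition above the mean of all tested compounds plus 3 SD, set per campaign, cut at about 35% in these data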
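System: NS3 helicase fragment of HCV / Schedule: 1 h at 25 °C / Control set: DMSO alone as 0% and 110 µM thioflavine S as 100% / Reagent: Cy5/quencher beacon DNA duplex and ATP to start / Technique: Cy5 fluorescence / Replication: singlicate / Evaluation: % inhibition of end-to-start signal ratio versus controls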
DNMT1 interf DR – beacon fluorescence artifact, dose response counter-screen; shares compounds with DNMT1 inh; molecular beacon fluorescence, spectral interference counter-screen; IC50, µM; 200 tested, under 10 active; AID 602382; call rule not given here
DNMT1 confirm – DNMT1 inhibition confirmation, single concentration | shares compounds with DNMT1 inh | DNMT1 molecular beacon HinP1I cleavage, fluorescence | inhibition, % at 10 µM | hit rate 8% among 2,300 | AID 602385;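 active means average inhibition of at least 30% in the single-concentration confirmation test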
Beacon interf – beacon fluorescence artifact counter-screen | shares compounds with DNMT1 inh | DNMT1 molecular beacon spectral interference counterscreen, fluorescence 485/520 | activation (fluorescence interference), % at 10 µM | hit rate 1% among 2,300 | AID 602387;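 active means activation of at least 30% at 10 µM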;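 further: DNMT1 catalytic domain with a HinP1I cleavage step and a FAM/dabcyl DNA beacon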
Large screens that a line does not name were inactive (follow-up assays come after a bar, where shown). Shown are actives, neighbours in structure and some others; about 2.5% of the full set was active somewhere.

O=C(CSc1n[nH]c(-c2ccccc2)n1)NC(=O)NCc1ccco1	DNMT1 inh 65 | DNMT1 confirm inactive | Beacon interf inactive
COc1cc(/C=C2\CCCc3c2nc2ccccc2c3C(=O)O)cc(Br)c1O	none (no result: DSG3 Ab inh)
O=[N+]([O-])c1ccc(NN=Cc2cccc([N+](=O)[O-])c2)cc1	DNMT1 inh 72 (no result: NS3 helicase inh) | DNMT1 confirm inactive | Beacon interf inactive
COc1ccccc1C(=O)Nc1sc2c(c1C(=O)NCc1ccco1)CCCC2	DNMT1 inh 51 | DNMT1 confirm inactive | Beacon interf inactive
CCCCn1c(N)c(N(CCC(C)C)C(=O)c2ccccc2-n2cnnn2)c(=O)[nH]c1=O	none (no result: NS3 helicase inh)
Cc1cc(C=O)c(C)n1-c1ccc(Cl)c(C(=O)O)c1	DNMT1 inh 88, UHRF1 MBD2 ctr 47 | DNMT1 confirm inactive | Beacon interf inactive
Cn1c(N)c(C(=O)CSc2nc3ccccc3c(=O)n2Cc2ccccc2)c(=O)n(C)c1=O	none
COC(=O)c1ccc(N2CCS(=O)(=O)CC2)cc1	DNMT1 inh 59 | DNMT1 confirm inactive | Beacon interf inactive
Nc1cccc2nsnc12	none
O=C(COC(=O)c1cccnc1Cl)NC1CCCc2ccccc21 (stereo not drawn)	none (no result: NS3 helicase inh)
O=C(CSc1ncn[nH]1)NCCCc1ccccc1	none
CCCN1CCC(=O)N([C@H](CSc2ccc(C)cc2)CC(C)C)CC1	none (no result: NS3 helicase inh)
CCOC(=O)c1cc(-c2ccc(C)cc2)n(CC(=O)NCc2ccco2)c1C	DNMT1 inh 50 | DNMT1 confirm inactive | Beacon interf inactive
CC1=NN(c2ccccc2)C(=O)C1/C=C1\NC(=S)NC1=O (stereo not drawn)	DNMT1 inh 90 | DNMT1 interf DR inactive | DNMT1 confirm 38 | Beacon interf inactive
Cn1c2ccccc2c2c(=O)oc3ccccc3c21	DNMT1 inh 52 (no result: NS3 helicase inh) | DNMT1 interf DR inactive | DNMT1 confirm inactive | Beacon interf inactive
CCc1nn(CC(=O)NC(C)CCc2ccccc2)c(=O)c2cc3cc(F)ccc3n12 (stereo not drawn)	DNMT1 inh 53 | DNMT1 confirm inactive | Beacon interf inactive
Cc1ccc(NC(=O)CCc2nc3sc4c(c3c(=O)[nH]2)CCCC4)nc1	DNMT1 inh 50 (no result: UHRF1 MBD2 ctr, MBD2 DNA inh, NS3 helicase inh) | DNMT1 confirm inactive | Beacon interf inactive
O=C(Nc1ccc(-c2nc3cccnc3s2)cc1)c1cccnc1Cl	none
O=C(O)c1cc(O)c2c(c1)C(=O)c1cccc(O)c1C2=O	DNMT1 inh 69 (no result: DSG3 Ab inh) | DNMT1 confirm inactive | Beacon interf inactive
CC(C)(C)[C@H]1CCC(=O)N([C@H](CC#N)Cc2ccccc2)CC1	none
CN(C1CCCC1)C1CCN(C(=S)Nc2cc(F)cc(F)c2)CC1	none
Cc1ccsc1C(=O)N1CCN(S(=O)(=O)c2cccc(F)c2)CC1	none (no result: NS3 helicase inh)
Cc1nn(C)cc1C(C(=O)NC1CCCCC1)N(Cc1ccccc1Cl)C(=O)c1cnccn1 (stereo not drawn)	none
COCCN(C(=O)c1cc2c(s1)CCCCC2)c1c(N)n(CC(C)C)c(=O)[nH]c1=O	none (no result: NS3 helicase inh)
Cc1[nH]n(-c2ncc(-c3ccc(Cl)cc3)s2)c(=O)c1C(c1ccc(Cl)cc1)C(C#N)C#N (stereo not drawn)	DNMT1 inh 83 (no result: UHRF1 MBD2 ctr, MBD2 DNA inh) | DNMT1 confirm inactive | Beacon interf inactive
Nc1ccc(S(=O)(=O)Nc2nccs2)cc1N=Nc1ccccc1[N+](=O)[O-]	DNMT1 inh 77 (no result: NS3 helicase inh) | DNMT1 interf DR inactive | DNMT1 confirm 80 | Beacon interf inactive
O=C(COC(=O)/C=C/c1ccccc1[N+](=O)[O-])NC1CC1	DNMT1 inh 50 | DNMT1 confirm inactive | Beacon interf inactive
C=C(c1ccccc1C)[n+]1ccccc1	none
O=C(/C=C/Nc1ccc(F)c(Cl)c1)c1ccccc1	none
O=C(COC(=O)c1ccccc1OCC(=O)Nc1ccc(Br)cc1)Nc1ccccc1	none
Cc1ccc(-c2ccc(/C=N\NC(=O)c3cc4c(ccc5ccccc54)o3)o2)cc1[N+](=O)[O-]	DNMT1 inh 72 | DNMT1 confirm inactive | Beacon interf inactive
COc1cc(C(=O)c2nccc3cc(OC)c(OC)cc23)c([N+](=O)[O-])cc1OC	DNMT1 inh 58.3, UHRF1 MBD2 ctr 28.0 | DNMT1 confirm inactive | Beacon interf inactive
Cc1ccc(S(=O)(=O)N2C[C@]3(O)C[C@@H]4C(=O)N(c5ccccc5)C(=O)[C@@H]4C[C@]3(OC(=O)NCc3ccco3)C2)cc1	none (no result: NS3 helicase inh)
O=C(O)c1cc(-c2ccco2)nc2cc3ccccc3cc12	DNMT1 inh 76, SUMO1 PPI mod 38 | DNMT1 confirm inactive | Beacon interf inactive
Cc1ccnc(NS(=O)(=O)c2ccc(NC(=O)Cc3cccs3)cc2)n1	DNMT1 inh 90 (no result: UHRF1 MBD2 ctr, MBD2 DNA inh) | DNMT1 interf DR inactive | DNMT1 confirm inactive | Beacon interf inactive
Cc1ccccc1-c1ccc(=O)n(CC(=O)Nc2ccc(-n3cnnn3)cc2)n1	DNMT1 inh 90.0 | DNMT1 confirm inactive | Beacon interf inactive
CCN1C(=O)[C@H]2[C@@H](c3ccc(-c4cccc(Cl)c4)c(OC)c3)N[C@@](Cc3ccccc3)(C(=O)OC)[C@H]2C1=O	DNMT1 inh 112 (no result: NS3 helicase inh) | DNMT1 confirm inactive | Beacon interf inactive
CCCCNC(=O)C1CCC(CNS(=O)(=O)c2cccc3nsnc23)CC1 (stereo not drawn)	none
COc1ccc(NC(=O)c2oc3ccccc3c2NC(=O)COc2ccccc2OC)c(OC)c1	none
Cc1cc2cc(CNC(=S)Nc3ccc(OC(F)(F)F)cc3)ccc2n1C	DNMT1 inh 57 | DNMT1 confirm inactive | Beacon interf inactive
O=C(COC(=O)c1cccnc1Cl)NCc1ccco1	none (no result: DSG3 Ab inh)
CCC1SC(=Nc2cccc(C)c2)NC1=O (stereo not drawn)	none
O=C1c2ccccc2C(=O)N1c1n[nH]c(CCc2ccccc2)n1	none
O=C1NN(c2cccc(Br)c2)C(=O)/C1=C\c1ccc(N2CCOCC2)cc1	DNMT1 inh 65 (no result: UHRF1 MBD2 ctr, MBD2 DNA inh) | DNMT1 confirm inactive | Beacon interf inactive
CCc1cccc(OCCCCN(CC)CC)c1	DNMT1 inh 55 | DNMT1 confirm inactive | Beacon interf inactive
Nn1cnc2c(c1=O)C1(CCCCC1)Cc1ccccc1-2	none
Cc1c(C(N)=O)sc2ncn(CC(=O)OC(C)C)c(=O)c12	DNMT1 inh 78 | DNMT1 confirm inactive | Beacon interf inactive
COc1ccc(NS(=O)(=O)c2cccc(C(=O)N/N=C/c3ccccn3)c2)cc1	none
CNC(=O)COC(=O)c1cc(-c2ccco2)nc2ccccc12	DNMT1 inh 56 | DNMT1 confirm inactive | Beacon interf inactive
